Data as given in ChEMBL document CHEMBL1129356, “Novel 3,7-diheterabicyclo[3.3.1]nonanes that possess predominant class III antiarrhythmic activity in 1-4 day post infarction dog models: X-ray diffraction analysis of 3-[4-(1H-imidazol-1-yl)benzoyl]-7-isopropyl-3,7-diazabicyclo[3.3.1]nona ne dihydroperchlorate” (1996).
Active and inactive are the calls of the source.

Key:
Canis familiaris [1] = assay: Antiarrhythmic property is compared to lidocaine(2) using doses(3 and 6 mg/kg). Time required for the ventricular myocardium to undergo depolarization and repolarization (drug free); type: functional, Canis lupus familiaris
In short: (§1)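 Mongrel dogs (about 12–25 kg), 1–4 days after coronary occlusion infarction, under sodium pentobarbital (~30 mg/kg) with 12-lead ECG monitoring. Agents and lidocaine were given iv at 3 and 6 mg/kg. Programmed ventricular stimulation was applied at baseline, about 2–5 min after each dose, and at 30 min. SVT was defined as ≥250 beats/min lasting ≥30 s. Pre means drug-free; post means after dosing.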

Canis familiaris [2] = assay: Tested for antiarrhythmic property by measuring ability to decrease heart rate(post drug) is compared to Lidocaine using doses(3 and 6 mg/kg).; type: functional, Canis lupus familiaris; in short: as §1
Canis familiaris [3] = assay: Antiarrhythmic property His-Purkinje conduction time(drug free) is compared to lidocaine(2) using doses(3 and 6 mg/kg); No effect; type: functional, organism-based; set-up: dose 6 mg/kg; conditions: Canis lupus familiaris; His-Purkinje system; in short: as §1
Canis familiaris [4] = assay: (§2) Antiarrhythmic property ventricular effective refractory period(drug free) is compared to lidocaine(2) using doses(3 and 6 mg/kg); type: functional, Canis lupus familiaris, Heart; in short: as §1
Canis familiaris [5] = assay: Antiarrhythmic property Nonsustained ventricular tachycardia is compared to lidocaine(2) using dose of (3 and 6 mg/kg); type: functional, Canis lupus familiaris, Heart; in short: as §1
Canis familiaris [6] = assay: Tested for antiarrhythmic property by measuring ability to decrease Mean blood pressure (drug free) is compared to Lidocaine using doses(3 and 6 mg/kg).; type: functional, Canis lupus familiaris; in short: as §1
Canis familiaris [7] = assay: Antiarrhythmic property A-V nodal conduction time(drug free) is compared to lidocaine(2) using doses(3 and 6 mg/kg); type: functional, Canis lupus familiaris, Heart; in short: as §1
Canis familiaris [8] = assay: Tested for antiarrhythmic property by measuring ability to decrease Mean blood pressure (post drug) is compared to Lidocaine using doses(3 and 6 mg/kg); type: functional, Canis lupus familiaris; in short: as §1
Canis familiaris [9] = assay: Antiarrhythmic property His-Purkinje conduction time(post drug) is compared to lidocaine(2) using doses(3 and 6 mg/kg); No effect; type: functional, organism-based; set-up: dose 6 mg/kg; conditions: Canis lupus familiaris; His-Purkinje system; in short: as §1
Canis familiaris [10] = assay: Antiarrhythmic property A-V nodal conduction time(post drug) is compared to lidocaine(2) using dose (3 and 6 mg/kg); type: functional, Canis lupus familiaris, Heart; in short: as §1
Canis familiaris [11] = assay: Tested for antiarrhythmic property by measuring ability to decrease heart rate (drug free) is compared to Lidocaine using doses (3 and 6 mg/kg).; type: functional, Canis lupus familiaris; in short: as §1
Canis familiaris [12] = assay: Antiarrhythmic property is compared to lidocaine(2) using doses(3 and 6 mg/kg). Time required for the ventricular myocardium to undergo depolarization and repolarization ((post drug); type: functional, Canis lupus familiaris; in short: as §1
Canis familiaris [13] = assay: Antiarrhythmic property A-V nodal conduction time(post drug) is compared to lidocaine(2) using doses(3 and 6 mg/kg); type: functional, Canis lupus familiaris, Heart; in short: as §1
Canis familiaris [14] = assay: Antiarrhythmic property Heart rate (drug free) is compared to Lidocaine using doses (3 and 6 mg/kg).; type: functional, Canis lupus familiaris
In short: (§3)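 Mongrel dogs (~12–25 kg), 1–4 days after coronary occlusion leaving a surviving epicardial rim, anesthetized with sodium pentobarbital (~30 mg/kg). 12-lead ECG monitored throughout. Agent given iv at 3 and 6 mg/kg. Parameters recorded before (drug free) and after dosing. Programmed electrical stimulation tested SVT inducibility (≥250 beats/min, ≥30 s) at baseline, ~2–5 min after each dose, and at 30 min.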

Canis familiaris [15] = assay: as §2; type: functional, Canis lupus familiaris, Heart; in short: as §3; remark: listed apart in the source
Canis familiaris [16] = assay: Antiarrhythmic property Mean blood pressure (drug free) is compared to Lidocaine using doses(3 and 6 mg/kg).; type: functional, Canis lupus familiaris; in short: as §3
Canis familiaris [17] = assay: Antiarrhythmic property Heart rate (post drug) is compared to Lidocaine using doses(3 and 6 mg/kg). system.; type: functional, Canis lupus familiaris; in short: as §3
Canis familiaris [18] = assay: Antiarrhythmic property His-Purkinje conduction time(drug free) is compared to lidocaine(2) using doses(3 and 6 mg/kg); type: functional, Canis lupus familiaris, His-Purkinje system; in short: as §1
Canis familiaris [19] = assay: Antiarrhythmic property His-Purkinje conduction time(post drug) is compared to lidocaine(2) using doses(3 and 6 mg/kg); type: functional, Canis lupus familiaris, His-Purkinje system; in short: as §1
Canis familiaris [20] = assay: Antiarrhythmic property Mean blood pressure(post drug) is compared to Lidocaine using doses(3 and 6 mg/kg); type: functional, Canis lupus familiaris; in short: as §3
Canis familiaris [21] = assay: Tested for antiarrhythmic property by measuring ability to decrease Mean blood pressure(post drug) is compared to Lidocaine using doses(3 and 6 mg/kg); type: functional, Canis lupus familiaris; in short: as §1
Canis familiaris [22] = assay: Antiarrhythmic property ventricular effective refractory period(post drug) is compared to lidocaine(2) using doses(3 and 6 mg/kg); type: functional, Canis lupus familiaris, Heart; in short: as §1
Canis familiaris [23] = assay: Tested for antiarrhythmic property by measuring ability to decrease heart rate(drug free) is compared to Lidocaine using doses (3 and 6 mg/kg).; type: functional, Canis lupus familiaris; in short: as §1
Canis familiaris [24] = assay: Antiarrhythmic property ventricular effective refractory period(post drug) is compared to lidocaine(2) using doses(3 and 6 mg/kg); No effect; type: functional, organism-based; set-up: dose 6 mg/kg; conditions: Canis lupus familiaris; Heart; in short: as §3
Canis familiaris [25] = assay: Antiarrhythmic property A-V nodal conduction time(drug free) is compared to lidocaine(2) using doses(3 and 6 mg/kg); No effect; type: functional, organism-based; set-up: dose 6 mg/kg; conditions: Canis lupus familiaris; Heart; in short: as §3
Canis familiaris [26] = assay: Antiarrhythmic properties are compared to lidocaine(2) using doses(3 and 6 mg/kg). Time required for the ventricular myocardium to undergo depolarization and repolarization ((post drug); No effect; type: functional, organism-based; set-up: dose 6 mg/kg; conditions: Canis lupus familiaris; in short: as §3
Canis familiaris [27] = assay: Antiarrhythmic property is compared to lidocaine(2) using doses(3 and 6 mg/kg). Time required for the ventricular myocardium to undergo depolarization and repolarization (drug free); No effect; type: functional, organism-based; set-up: dose 6 mg/kg; conditions: Canis lupus familiaris; in short: as §3
Canis familiaris [28] = assay: Antiarrhythmic property A-V nodal conduction time(post drug) is compared to lidocaine(2) using dose (3 and 6 mg/kg); No effect; type: functional, organism-based; set-up: dose 6 mg/kg; conditions: Canis lupus familiaris; Heart; in short: as §3
Canis familiaris [29] = assay: Antiarrhythmic properties are compared to lidocaine(2) using doses(3 and 6 mg/kg). Time required for the ventricular myocardium to undergo depolarization and repolarization (drug free); No effect; type: functional, organism-based; set-up: dose 6 mg/kg; conditions: Canis lupus familiaris; in short: as §3
Canis familiaris [30] = assay: Antiarrhythmic property ventricular effective refractory period(drug free) is compared to lidocaine(2) using doses(3 and 6 mg/kg); No effect; type: functional, organism-based; set-up: dose 6 mg/kg; conditions: Canis lupus familiaris; Heart; in short: as §3
Canis familiaris [31] = assay: Antiarrhythmic property is compared to lidocaine(2) using doses(3 and 6 mg/kg). Time required for the ventricular myocardium to undergo depolarization and repolarization ((post drug); No effect; type: functional, organism-based; set-up: dose 6 mg/kg; conditions: Canis lupus familiaris; in short: as §3

## O=C(c1ccc(Cl)cc1)N1CC2CC(CN(CC3CC3)C2)C1
Canis familiaris [1]
  QT: 215 ms
Canis familiaris [2]
  HR: 105 beats min-1
Canis familiaris [3]
  HV interval: inactive
Canis familiaris [4]
  VERP: 170 ms
Canis familiaris [5]
  VERP: 220 ms
Canis familiaris [6]
  MBP: 88 mmHg
Canis familiaris [7]
  AH interval: 60 ms
Canis familiaris [8]
  MBP: 98 mmHg
Canis familiaris [9]
  HV interval: inactive
Canis familiaris [10]
  AH interval: 68 ms
Canis familiaris [11]
  HR: 125 beats min-1
Canis familiaris [12]
  QT: 250 ms

## CC(C)N1CC2CN(C(C)C)CC(C1)C21SCCS1
Canis familiaris [1]
  QT: 236 ms
Canis familiaris [13]
  AH interval: 75 ms
Canis familiaris [14]
  HR: 154 beats min-1
Canis familiaris [15]
  VERP: 140 ms
Canis familiaris [16]
  MBP: 61 mmHg
Canis familiaris [17]
  HR: 105 beats min-1
Canis familiaris [5]
  VERP: 180 ms
Canis familiaris [18]
  HV interval: 30 ms
Canis familiaris [7]
  AH interval: 56 ms
Canis familiaris [19]
  HV interval: 40 ms
Canis familiaris [20]
  MBP: 76 mmHg
Canis familiaris [12]
  QT: 270 ms

## CC(C)N1CC2CC(CN(C(=O)c3ccc([N+](=O)[O-])cc3)C2)C1.Cl
Canis familiaris [1]
  QT: 220 ms
Canis familiaris [13]
  AH interval: 75 ms
Canis familiaris [2]
  HR: 100 beats min-1
Canis familiaris [21]
  MBP: 75 mmHg
Canis familiaris [4]
  NSVT: 6 mg/kg
  VERP: 160 ms
Canis familiaris [6]
  MBP: 95 mmHg
Canis familiaris [7]
  AH interval: 60 ms
Canis familiaris [22]
  VERP: 230 ms
Canis familiaris [23]
  HR: 130 beats min-1
Canis familiaris [12]
  QT: 260 ms

## c1ccc(CN2CC3CSCC(C3)C2)cc1
Canis familiaris [24]
  VERP: inactive
Canis familiaris [25]
  AH interval: inactive
Canis familiaris [26]
  QT: inactive
Canis familiaris [27]
  QT: inactive
Canis familiaris [28]
  AH interval: inactive
Canis familiaris [29]
  QT: inactive
Canis familiaris [30]
  VERP: inactive
Canis familiaris [31]
  QT: inactive
